From ChEMBL document CHEMBL1154265, “Alkaloids from the leaves of Daphniphyllum subverticillatum” (J Nat Prod, 2009)
Calls of active or inactive are those of the source. The rule behind the calls is not given here.

Assays:
A549 = experiment: Cytotoxicity against human A549 cells after 72 hrs by sulforhodamine B assay; type: functional, cell-based
How it was run: (§1)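 SRB staining on A-549, BEL-7402 and HMEC (human microvascular endothelial) cells, run to earlier published protocols, with pseudolaric acid B as the positive control; IC50 values reported.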

HL-60 = experiment: Cytotoxicity against human HL60 cells after 72 hrs by MTT assay; type: functional, cell-based
How it was run: (§2)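 MTT read-out on HL-60 and P-388 cells, run to earlier published protocols, with pseudolaric acid B as the positive control; IC50 values reported.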

Bel-7402 = experiment: Cytotoxicity against human Bel7402 cells after 72 hrs by sulforhodamine B assay; type: functional, cell-based; how it was run: as §1
P388 = experiment: Cytotoxicity against mouse P388 cells after 72 hrs by MTT assay; type: functional, cell-based; how it was run: as §2
HMEC = experiment: Cytotoxicity against human HMEC cells after 72 hrs by sulforhodamine B assay; type: cell-based; conditions: for Activity: human, hmec; how it was run: as §1

SMILES	Activity (A549)	Activity (HL-60)	Activity (Bel-7402)	Activity (P388)	Activity (HMEC)	IC50 (HL-60; HL-60, 72 h) [µM]	IC50 (Bel-7402; Bel-7402, 72 h) [µM]	IC50 (P388; P388, 72 h) [nM]	IC50 (HMEC; Homo sapiens, HMEC) [nM]
CC(C)[C@H]1CC[C@@]2(C)[C@@H]3C[C@@H](O)[C@]45CCC[C@H]4[C@@]2(CCC(=O)[C@]2(C)CO[C@]4(C)CCC2O4)[C@@H]1N5C3 [HYDROXYCODAPHNIPHYLLINE]	inactive	inactive	inactive	inactive	Non-toxic	–	–	–	–
CC[C@@]1(O)CC[C@@]2(CO1)[C@H]1CCC3=C4[C@H](C[C@@H]3O)[C@H](C(=O)OC)C[C@@]42CN(C)C1	inactive	inactive	inactive	inactive	Non-toxic	–	–	–	–
CC(=O)O[C@@H]1CC[C@@]2(C)O[C@@H](O)[C@@]1(C)C2CC[C@@]12[C@@H]3NC4C(CC[C@@]45CCC[C@H]51)[C@]2(C)CC[C@@H]3C(C)C (stereo not given in full) [DAPHNILONGERIDINE]	inactive	–	–	–	–	9.5	9.7	2400	2700
COC(=O)[C@@H]1C[C@@]23C(=O)[C@@H]4C[C@H]5N(C[C@@H](CCC6=C2[C@@H]1CC6)[C@]53COC(C)=O)C[C@H]4C [SUBDAPHNIDINE A]	inactive	inactive	inactive	inactive	Non-toxic	–	–	–	–
COC(=O)CC[C@]12C3=CCC[C@@H]3CC[C@@H]3C=N[C@@H]1[C@@H](C(C)C)CC[C@@]32C [DAPHNEZOMINE L METHYL ESTER]	inactive	inactive	inactive	inactive	Non-toxic	–	–	–	–
